Measurements reported in ChEMBL document CHEMBL1129609, “Synthesis and antiviral activity evaluation of some new aminoadamantane derivatives. 2” (1996).
In brackets after ≈: the same amount, converted by molar mass.

Key:
Vero = assay: Effects on cell morphology of Vero cell lines.; assay type: functional; conditions: Chlorocebus sabaeus
Method in brief: (§1)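 HeLa (human epithelial) or Vero (African green monkey kidney) cells were examined under the microscope for changes in normal morphology. The value is the minimum concentration causing a detectable alteration, averaged from at least two separate experiments.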

MDCK [1] = assay: Antiviral activity of compound was tested against morphology virus infec+ted MDCK cell lines.; assay type: functional; conditions: Canis lupus familiaris
HEF = assay: Effects on cell morphology of HEF cell lines.; assay type: functional; conditions: Homo sapiens
Method in brief: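 Human embryonic skin-muscle fibroblasts were examined under the microscope for changes in normal cell morphology. The value is the minimum concentration causing a microscopically detectable alteration, averaged from at least two separate experiments.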

Sindbis virus = assay: Antiviral activity against sindbis virus infected Vero cell lines.; assay type: functional
Method in brief: (§2)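 Vero (African green monkey kidney), HeLa (human epithelial) or HEL (human embryonic lung) cell monolayers infected with the virus. Readout is the minimum inhibitory concentration that reduces virus-induced cytopathicity by 50%. Values are averages of at least two separate experiments.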

[2] = test system: Human immunodeficiency virus 2; assay: Antiviral activity against HIV-2 virus infected CEM cell lines.; assay type: functional, CCRF-CEM
Influenza B virus = assay: Antiviral activity against influenza B virus infected MDCK cell lines.; assay type: functional
[3] = Antiviral activity against influenza A,H2N2 virus infected MDCK cell lines.; assay type: functional
Coxsackievirus B4 [4] = assay: Antiviral activity against Coxsackie B4 virus infected HeLa cell lines.; assay type: functional; conditions: Enterovirus B; method in brief: as §2
Human alphaherpesvirus 1 [5] = assay: Antiviral activity against TK-HSV-1 virus infected HEF cell lines.; assay type: functional
Method in brief: (§3)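 Human embryonic fibroblasts, from embryonic lung or embryonic skin-muscle, infected with the virus. Endpoint is the minimum inhibitory concentration that reduces virus-induced cytopathicity by 50%. Values are averages of at least two separate experiments.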

Human alphaherpesvirus 3 [6] = assay: Antiviral activity against TK-VZV virus infected HEL cell lines.; assay type: functional; method in brief: as §2
[7] = test system: Human immunodeficiency virus 1; assay: Antiviral activity against HIV-1 virus infected CEM cell lines.; assay type: functional, CCRF-CEM
Semliki Forest virus = assay: Antiviral activity against Semliki forest virus infected Vero cell lines.; assay type: functional; method in brief: as §2
Human alphaherpesvirus 1 [8] = assay: Antiviral activity against HSV-1 virus infected HEF cell lines.; assay type: functional; method in brief: as §3
Human alphaherpesvirus 3 [9] = assay: Antiviral activity against TK+VZV virus infected HEL cell lines.; assay type: functional; method in brief: as §2
HEL = assay: Inhibition of HEL cell proliferation.; assay type: functional; conditions: Homo sapiens
Method in brief: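 Human embryonic lung fibroblasts were used for the proliferation assay. The value is the concentration that reduces cell proliferation by 50%, averaged from at least two separate experiments.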

Human alphaherpesvirus 2 = assay: Antiviral activity against HSV-2 virus infected HEF cell lines.; assay type: functional; method in brief: as §3
Coxsackievirus B4 [10] = assay: Antiviral activity against Coxsackie B4 virus infected vero cell lines.; assay type: functional; conditions: Enterovirus B; method in brief: as §2
Human respirovirus 3 = assay: Antiviral activity against parainfluenza 3 virus infected Vero cell lines.; assay type: functional; method in brief: as §2
[11] = test system: Vesicular stomatitis virus; assay: Antiviral activity against vesicular stomatitis virus infected HeLa cell lines.; assay type: functional; method in brief: as §2
[12] = test system: Mammalian orthoreovirus 1; assay: Antiviral activity against Reo 1 virus infected vero cell lines.; assay type: functional; method in brief: as §2
CCRF-CEM = assay: Cytotoxicity against CEM cell lines.; assay type: functional; conditions: Homo sapiens
Human betaherpesvirus 5 = assay: Antiviral activity against HCMV virus infected HEL cell lines.; assay type: functional; method in brief: as §2
Enterovirus C = assay: Antiviral activity against polio 1 virus infected HeLa cell lines.; assay type: functional; method in brief: as §2
[13] = Antiviral activity against influenza A,H3N2 virus infected MDCK cell lines.; assay type: functional
MDCK [14] = assay: Antiviral activity tested against influenza A,H1N1 virus infected MDCK cell lines.; assay type: functional; conditions: Canis lupus familiaris
HeLa = assay: Effects on cell morphology of HeLa cell lines.; assay type: functional; conditions: Homo sapiens; method in brief: as §1
Vaccinia virus = assay: Antiviral activity against vaccinia virus infected HEF cell lines.; assay type: functional; conditions: Orthopoxvirus vaccinia; method in brief: as §3
[15] = test system: Vesicular stomatitis virus; assay: Antiviral activity against vesicular stomatitis virus infected HEF cell lines.; assay type: functional; method in brief: as §3

`C1CCC2(CC1)CCCN2CC12CC3CC(CC(C3)C1)C2` showed an MIC50 (Vero) greater than 200 µg/mL, an MIC50 (MDCK [1]) greater than 250 µg/mL and an MIC50 (HEF) of 100 µg/mL (≈ 348 µM). For the same molecule, the MIC50 (Sindbis virus) was greater than 100 µg/mL, the MIC50 [2] was greater than 20 µg/mL and the MIC50 (Influenza B virus) was greater than 100 µg/mL. For the same molecule, the MIC50 [3] was greater than 100 µg/mL, the MIC50 (Coxsackievirus B4 [4]) was greater than 100 µg/mL and the MIC50 (Human alphaherpesvirus 1 [5]) was greater than 40 µg/mL. The MIC50 (Human alphaherpesvirus 3 [6]) was 20 µg/mL (≈ 69.6 µM), the MIC50 [7] was greater than 20 µg/mL and the MIC50 (Semliki Forest virus) was greater than 100 µg/mL. It also gave an MIC50 (Human alphaherpesvirus 1 [8]) greater than 40 µg/mL, an MIC50 (Human alphaherpesvirus 3 [9]) of 30 µg/mL (≈ 104 µM) and an MIC50 (HEL) greater than 50 µg/mL. For the same molecule, the MIC50 (Human alphaherpesvirus 2) was greater than 40 µg/mL, the MIC50 (Coxsackievirus B4 [10]) was greater than 100 µg/mL and the MIC50 (Human respirovirus 3) was greater than 100 µg/mL. The MIC50 [11] was 100 µg/mL (≈ 348 µM), the MIC50 [12] was greater than 100 µg/mL and the MIC50 (CCRF-CEM) was 33 µg/mL (≈ 115 µM). The MIC50 (Human betaherpesvirus 5) was greater than 50 µg/mL, the MIC50 (Enterovirus C) was greater than 100 µg/mL and the MIC50 [13] was greater than 100 µg/mL. For the same molecule, the MIC50 (MDCK [14]) was greater than 150 µg/mL, the MIC50 (HeLa) was 200 µg/mL (≈ 696 µM) and the MIC50 (Vaccinia virus) was greater than 40 µg/mL. It also gave an MIC50 [15] greater than 40 µg/mL.
For `CCN1CCCCC12C1CC3CC(C1)CC2C3` (stereo not given), the MIC50 (Vero) was greater than 400 µg/mL, the MIC50 (MDCK [1]) was greater than 250 µg/mL and the MIC50 (HEF) was 100 µg/mL (≈ 428 µM). The MIC50 (Sindbis virus) was greater than 400 µg/mL, the MIC50 [2] was greater than 200 µg/mL and the MIC50 (Influenza B virus) was greater than 80 µg/mL. It also gave an MIC50 [3] of 31 µg/mL (≈ 133 µM), an MIC50 (Coxsackievirus B4 [4]) greater than 400 µg/mL and an MIC50 (Human alphaherpesvirus 1 [5]) greater than 200 µg/mL. For the same molecule, the MIC50 (Human alphaherpesvirus 3 [6]) was greater than 50 µg/mL, the MIC50 [7] was 200 µg/mL (≈ 857 µM) and the MIC50 (Semliki Forest virus) was greater than 400 µg/mL. The MIC50 (Human alphaherpesvirus 1 [8]) was greater than 200 µg/mL, the MIC50 (Human alphaherpesvirus 3 [9]) was greater than 50 µg/mL and the MIC50 (HEL) was greater than 50 µg/mL. The MIC50 (Human alphaherpesvirus 2) was greater than 200 µg/mL, the MIC50 (Coxsackievirus B4 [10]) was greater than 400 µg/mL and the MIC50 (Human respirovirus 3) was greater than 400 µg/mL. It also gave an MIC50 [11] greater than 400 µg/mL, an MIC50 [12] greater than 400 µg/mL and an MIC50 (CCRF-CEM) greater than 200 µg/mL. For the same molecule, the MIC50 (Human betaherpesvirus 5) was greater than 50 µg/mL, the MIC50 (Enterovirus C) was greater than 400 µg/mL and the MIC50 [13] was greater than 65 µg/mL. For the same molecule, the MIC50 (MDCK [14]) was 4.4 µg/mL (≈ 18.9 µM), the MIC50 (HeLa) was greater than 400 µg/mL and the MIC50 (Vaccinia virus) was greater than 200 µg/mL. It also gave an MIC50 [15] greater than 200 µg/mL.
`NC1(C23CC4CC(CC(C4)C2)C3)CCCC1` gave an MIC50 (Vero) greater than 400 µg/mL, an MIC50 (MDCK [1]) greater than 250 µg/mL and an MIC50 (HEF) of 40 µg/mL (≈ 182 µM). The MIC50 (Sindbis virus) was greater than 10 µg/mL, the MIC50 [2] was greater than 8 µg/mL and the MIC50 (Influenza B virus) was 20 µg/mL (≈ 91.2 µM). For the same molecule, the MIC50 [3] was 2.5 µg/mL (≈ 11.4 µM), the MIC50 (Coxsackievirus B4 [4]) was greater than 40 µg/mL and the MIC50 (Human alphaherpesvirus 1 [5]) was greater than 10 µg/mL. The MIC50 (Human alphaherpesvirus 3 [6]) was greater than 20 µg/mL, the MIC50 [7] was greater than 8 µg/mL and the MIC50 (Semliki Forest virus) was greater than 10 µg/mL. The MIC50 (Human alphaherpesvirus 1 [8]) was greater than 10 µg/mL, the MIC50 (Human alphaherpesvirus 3 [9]) was greater than 20 µg/mL and the MIC50 (HEL) was greater than 50 µg/mL. It also gave an MIC50 (Human alphaherpesvirus 2) greater than 10 µg/mL, an MIC50 (Coxsackievirus B4 [10]) greater than 10 µg/mL and an MIC50 (Human respirovirus 3) greater than 10 µg/mL. For the same molecule, the MIC50 [11] was greater than 40 µg/mL, the MIC50 [12] was greater than 10 µg/mL and the MIC50 (CCRF-CEM) was 18 µg/mL (≈ 82.1 µM). For the same molecule, the MIC50 (Human betaherpesvirus 5) was greater than 20 µg/mL, the MIC50 (Enterovirus C) was greater than 40 µg/mL and the MIC50 [13] was 6 µg/mL (≈ 27.4 µM). The MIC50 (MDCK [14]) was greater than 64 µg/mL, the MIC50 (HeLa) was 100 µg/mL (≈ 456 µM) and the MIC50 (Vaccinia virus) was greater than 10 µg/mL. It also gave an MIC50 [15] greater than 10 µg/mL.
With `CC1(C)CCCN1CC12CC3CC(CC(C3)C1)C2` the MIC50 (Vero) was greater than 400 µg/mL, the MIC50 (MDCK [1]) was greater than 250 µg/mL and the MIC50 (HEF) was 100 µg/mL (≈ 404 µM). It also gave an MIC50 (Sindbis virus) greater than 200 µg/mL, an MIC50 [2] greater than 40 µg/mL and an MIC50 (Influenza B virus) greater than 100 µg/mL. For the same molecule, the MIC50 [3] was 35 µg/mL (≈ 141 µM), the MIC50 (Coxsackievirus B4 [4]) was greater than 200 µg/mL and the MIC50 (Human alphaherpesvirus 1 [5]) was greater than 40 µg/mL. For the same molecule, the MIC50 (Human alphaherpesvirus 3 [6]) was greater than 50 µg/mL, the MIC50 [7] was greater than 40 µg/mL and the MIC50 (Semliki Forest virus) was greater than 200 µg/mL. For the same molecule, the MIC50 (Human alphaherpesvirus 1 [8]) was greater than 40 µg/mL, the MIC50 (Human alphaherpesvirus 3 [9]) was greater than 50 µg/mL and the MIC50 (HEL) was greater than 50 µg/mL. For the same molecule, the MIC50 (Human alphaherpesvirus 2) was greater than 40 µg/mL, the MIC50 (Coxsackievirus B4 [10]) was greater than 200 µg/mL and the MIC50 (Human respirovirus 3) was greater than 200 µg/mL. The MIC50 [11] was 100 µg/mL (≈ 404 µM), the MIC50 [12] was greater than 200 µg/mL and the MIC50 (CCRF-CEM) was 99 µg/mL (≈ 400 µM). For the same molecule, the MIC50 (Human betaherpesvirus 5) was greater than 50 µg/mL, the MIC50 (Enterovirus C) was greater than 200 µg/mL and the MIC50 [13] was greater than 87 µg/mL. The MIC50 (MDCK [14]) was greater than 150 µg/mL, the MIC50 (HeLa) was greater than 400 µg/mL and the MIC50 (Vaccinia virus) was greater than 40 µg/mL. For the same molecule, the MIC50 [15] was greater than 40 µg/mL.
With `C1CCC2(NC1)C1CC3CC(C1)CC2C3` (stereo not given) the MIC50 (Vero) was greater than 400 µg/mL, the MIC50 (MDCK [1]) was greater than 250 µg/mL and the MIC50 (HEF) was 400 µg/mL (≈ 1950 µM). It also gave an MIC50 (Sindbis virus) greater than 400 µg/mL, an MIC50 [2] greater than 40 µg/mL and an MIC50 (Influenza B virus) of 60 µg/mL (≈ 292 µM). For the same molecule, the MIC50 [3] was 0.24 µg/mL (≈ 1.17 µM), the MIC50 (Coxsackievirus B4 [4]) was greater than 400 µg/mL and the MIC50 (Human alphaherpesvirus 1 [5]) was greater than 200 µg/mL. The MIC50 (Human alphaherpesvirus 3 [6]) was greater than 50 µg/mL, the MIC50 [7] was greater than 40 µg/mL and the MIC50 (Semliki Forest virus) was greater than 400 µg/mL. The MIC50 (Human alphaherpesvirus 1 [8]) was 100 µg/mL (≈ 487 µM), the MIC50 (Human alphaherpesvirus 3 [9]) was greater than 50 µg/mL and the MIC50 (HEL) was greater than 50 µg/mL. The MIC50 (Human alphaherpesvirus 2) was greater than 200 µg/mL, the MIC50 (Coxsackievirus B4 [10]) was greater than 400 µg/mL and the MIC50 (Human respirovirus 3) was greater than 400 µg/mL. The MIC50 [11] was greater than 400 µg/mL, the MIC50 [12] was greater than 400 µg/mL and the MIC50 (CCRF-CEM) was 93 µg/mL (≈ 453 µM). For the same molecule, the MIC50 (Human betaherpesvirus 5) was greater than 50 µg/mL, the MIC50 (Enterovirus C) was greater than 400 µg/mL and the MIC50 [13] was 43 µg/mL (≈ 209 µM). The MIC50 (MDCK [14]) was greater than 35 µg/mL, the MIC50 (HeLa) was greater than 400 µg/mL and the MIC50 (Vaccinia virus) was greater than 200 µg/mL. For the same molecule, the MIC50 [15] was greater than 200 µg/mL.
